Assay results: ChEMBL document CHEMBL1143992, “Trypanosoma cruzi: activities of lapachol and alpha- and beta-lapachone derivatives against epimastigote and trypomastigote forms” (Bioorg Med Chem, 2008)

Experiments:
Trypanosoma cruzi [1] = test: Growth inhibition of Trypanosoma cruzi Tulahuen epimastigotes assessed as drug level causing decrease in growth constant; assay type: functional, organism-based
How it was run: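 Tulahuen epimastigotes were seeded at 3 × 10^6/mL in Diamond's medium with 4 µM hemin, 5% FBS and penicillin/streptomycin at 28 °C. Drugs were added in DMSO (1% final) at several concentrations, in triplicate. Growth was followed daily for 10 days by nephelometry and fitted to first-order kinetics to give the growth constant k. ICk50 is the concentration lowering k by 50%.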

Trypanosoma cruzi [2] = test: Effect on oxygen redox cycling in Trypanosoma cruzi Tulahuen assessed as oxygen consumption per mg of protein relative to control; assay type: functional; parameters: concentration or dose not given beside the values
How it was run: (§1)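 Tulahuen epimastigotes were harvested on day 4 or 5 (500g, 10 min), washed and resuspended in 0.05 M sodium phosphate buffer pH 7.4 (0.107 M NaCl, 0.05 M KH2PO4). Respiration was measured polarographically with a Clark electrode as nanoatoms-gram O/min/mg protein, as % of control. Redox cycling was measured with 20 mM KCN, as % of KCN control. Values are means of three experiments.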

Trypanosoma cruzi [3] = test: Effect on oxygen uptake per mg of protein in Trypanosoma cruzi Tulahuen epimastigotes relative to control; assay type: functional; parameters: concentration or dose not given beside the values; how it was run: as §1
Trypanosoma cruzi [4] = test: Antitrypanosomal activity against Trypanosoma cruzi MF assessed as trypomastigote viability at 20.1 uM by MTT assay relative to control
Trypanosoma cruzi [5] = test: Antitrypanosomal activity against Trypanosoma cruzi MF assessed as trypomastigote viability at 38.1 uM by MTT assay relative to control
Trypanosoma cruzi [6] = test: Antitrypanosomal activity against Trypanosoma cruzi MF assessed as trypomastigote viability at 31.3 uM by MTT assay relative to control
Trypanosoma cruzi [7] = test: Antitrypanosomal activity against Trypanosoma cruzi MF assessed as trypomastigote viability at 1.93 uM by MTT assay relative to control
Trypanosoma cruzi [8] = test: Antitrypanosomal activity against Trypanosoma cruzi MF assessed as trypomastigote viability at 24.7 uM by MTT assay relative to control
Trypanosoma cruzi [9] = test: Antitrypanosomal activity against Trypanosoma cruzi MF assessed as trypomastigote viability at >100 uM by MTT assay relative to control
Trypanosoma cruzi [10] = test: Antitrypanosomal activity against Trypanosoma cruzi MF assessed as trypomastigote viability at 22.2 uM by MTT assay relative to control
Trypanosoma cruzi [11] = test: Antitrypanosomal activity against Trypanosoma cruzi MF assessed as trypomastigote viability at 0.19 uM by MTT assay relative to control
Trypanosoma cruzi [12] = test: Antitrypanosomal activity against Trypanosoma cruzi MF assessed as trypomastigote viability at 24.5 uM by MTT assay relative to control
Trypanosoma cruzi [13] = test: Antitrypanosomal activity against Trypanosoma cruzi MF assessed as viability at 3.75 uM by MTT assay relative to control

IC50 (Trypanosoma cruzi [1]) [µM] | Compound | Activity (Trypanosoma cruzi [2]) [%] | Activity (Trypanosoma cruzi [3]) [%] | other results
20.1 | CC1(C)C=CC2=C(O1)C(=O)c1ncccc1C2=O | 254 | 243.3 | Activity (Trypanosoma cruzi [4]): 44.8%
38.1 | COc1cccc2c1C(=O)C1=C(C=CC(C)(C)O1)C2=O | 100 | 100.2 | Activity (Trypanosoma cruzi [5]): 26.7%
36.3 | CC(=O)CC1CCC2=C(O1)C(=O)c1ccccc1C2=O (stereo not given) | 168 | 142.5 | 
9.5 | CC1CS(=O)(=O)CCN1/N=C/c1ccc([N+](=O)[O-])o1 (stereo not given) [NIFURTIMOX] | 113 | 120.4 | 
26.2 | CC1CC(c2ccccc2)C2=C(O1)C(=O)c1ccccc1C2=O (stereo not given) | 96 | 95.4 | 
1.93 | CC1CCC2=C(O1)c1ccccc1C(=O)C2=O (stereo not given) | 100 | 100.6 | Activity (Trypanosoma cruzi [7]): 40.3%
24.7 | CC1(C)CCC2=C(O1)c1ccccc1C(=O)C2=O [LAPACHONE] | 100 | 107.5 | Activity (Trypanosoma cruzi [8]): 2.9%
20.6 | O=C(Cn1ccnc1[N+](=O)[O-])NCc1ccccc1 [BENZNIDAZOLE] | 82 | 57.8 | 
35.2 | CC(=O)CCC1=C(O)C(=O)c2ccccc2C1=O | 100 | 100.6 | 
> 100 | CC(C)(O)CCC1=C(O)C(=O)c2ccccc2C1=O | 109 | 125 | Activity (Trypanosoma cruzi [9]): 112.6%
22.2 | CC(=O)OC1CC(C)(C)OC2=C1C(=O)c1ccccc1C2=O (stereo not given) | 168 | 135.5 | Activity (Trypanosoma cruzi [10]): 32.9%
0.19 | CC1(C)CC(O)C2=C(O1)C(=O)c1ncccc1C2=O (stereo not given) | 55 | 33.2 | Activity (Trypanosoma cruzi [11]): 8.8%
24.5 | CC1CCC2=C(O1)C(=O)c1ccccc1C2=O (stereo not given) | 173 | 138.8 | Activity (Trypanosoma cruzi [12]): 15.6%
3.75 | CC1(C)OC2=C(CC1O)C(=O)C(=O)c1ccccc12 (stereo not given) | 100 | 96.8 | Activity (Trypanosoma cruzi [13]): 30.4%

Compound | IC50 (Trypanosoma cruzi [1]) [µM] | Activity (Trypanosoma cruzi [2]) [%] | Activity (Trypanosoma cruzi [3]) [%] | other results
CC(C)=CCC1=C(O)C(=O)c2ccccc2C1=O [LAPACHOL] | 31.3 | 82 | 51.8 | Activity (Trypanosoma cruzi [6]): 41.7%
